Laboratory results as given in ChEMBL document CHEMBL4813967, “Tackling resistance in chronic myeloid leukemia: Novel cell death modulators with improved efficacy” (Eur J Med Chem, 2021).
Activity calls are given as the source filed them. The calls are words filed in the database; no cut-off is given here.

Columns and labels:
K562 [1] = assay: Induction of cell sensitization to imatinib in imatinib-resistant human K562 cells assessed as cell death at 5 uM incubated for 72 hrs in presence of 1 uM imatinib by PI staining based flow cytometry (reference value: 19%); type: functional
K562 [2] = assay: Induction of cell sensitization to imatinib in imatinib-resistant human K562 cells assessed as cell death at 1.75 uM incubated for 72 hrs in presence of 1 uM imatinib by PI staining based flow cytometry (reference value: 19%); type: functional
K562 [3] = assay: Induction of cell sensitization to imatinib in imatinib-resistant human K562 cells assessed as cell death at 10 uM incubated for 72 hrs in presence of 1 uM imatinib by PI staining based flow cytometry (reference value: 19%); type: functional
[4] = molecular target: T1, Peroxisome proliferator-activated receptor gamma (Homo sapiens, UniProt P37231); assay: Agonist activity at Gal4-fused human PPARgamma transfected in African green monkey COS7 cells co-transfected with pGal5-TK-pGL3 and pRenilla-CMV assessed as receptor transactivation at 10 uM incubated for 39 hrs by dual luciferase reporter gene assay relative to piaglitazone; type: cell-based; conditions: COS-7, human, read-out: max activation
T1 sequence (P37231 whole entry): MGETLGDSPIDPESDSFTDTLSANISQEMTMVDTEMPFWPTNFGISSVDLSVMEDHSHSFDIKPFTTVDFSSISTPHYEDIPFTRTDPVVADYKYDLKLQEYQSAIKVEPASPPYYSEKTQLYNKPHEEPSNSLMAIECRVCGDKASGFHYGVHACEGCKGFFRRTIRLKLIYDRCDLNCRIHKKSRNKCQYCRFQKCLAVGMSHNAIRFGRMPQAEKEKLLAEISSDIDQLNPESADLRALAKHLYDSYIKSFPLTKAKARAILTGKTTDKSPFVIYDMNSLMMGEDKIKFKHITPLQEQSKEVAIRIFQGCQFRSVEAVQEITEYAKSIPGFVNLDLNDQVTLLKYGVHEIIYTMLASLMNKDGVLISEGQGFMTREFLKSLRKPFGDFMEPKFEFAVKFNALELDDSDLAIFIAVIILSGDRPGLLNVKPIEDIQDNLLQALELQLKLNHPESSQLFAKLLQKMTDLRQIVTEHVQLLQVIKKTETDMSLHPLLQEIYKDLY
In short: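 COS-7 cells (10^4/well, triplicates) grown 24 h, then transiently transfected with pGal5-TK-pGL3 (90 ng), pGal4-hPPARγDEF (9 ng) and pRenilla-CMV (3 ng). Compound added 7 h later, incubation 39 h. Cells lysed by freezing at -80 °C overnight plus lysis buffer. Firefly luciferase normalised to Renilla. Activity at 10 µM expressed relative to pioglitazone at 10 µM (100%). Mean ± SD of ≥3 experiments.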

[5] = Cytotoxicity against human HS5 cells assessed as cell death at 5 uM incubated for 72 hrs by PI staining based flow cytometry; conditions: hs5, 72 h
In short: (§1)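 HS-5 stromal cells in DMEM with 10% FCS, 5% CO2, 37 °C. Seeded 0.5×10^5/well, given compound (5 µM) alone or with imatinib, and incubated 72 h. Cells stained with PI/Triton X-100 for 2 h at 4 °C. Dead cells counted by flow cytometry as sub-G1 nuclei. DMSO vehicle control included.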

[6] = Modulation of STAT5 expression in imatinib-resistant human K562 cells assessed as STAT5 level at 5 uM measured after 6 hrs in presence of imatinib by Jess Simple Western immunoassay (reference value: 100%); type: functional
COS-7 [7] = assay: Cytotoxicity against African green monkey COS7 cells assessed as cell viability at 10 uM incubated for 72 hrs by MTT assay; type: cell-based; conditions: chlorocebus aethiops, cos-7, 72 h
In short: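 COS-7 cells in DMEM with 10% FCS and L-glutamine, no antibiotics or phenol red. Seeded 2×10^3/well in triplicate, grown 24 h, then compound added at 10 µM final and incubated 72 h. Modified MTT (tetrazolium) metabolic-activity readout by absorbance. DMSO control set to 100%; DMSO ≤0.1%. Mean + SD of ≥3 experiments, triplicate determinations.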

[8] = Cytotoxicity against human HS5 cells assessed as cell death at 5 uM incubated for 72 hrs in presence of imatinib by PI staining based flow cytometry; conditions: hs5, 72 h; in short: as §1
COS-7 [9] = assay: Cytotoxicity against African green monkey COS7 cells assessed as cell viability at 10 uM incubated for 72 hrs by MTT assay; conditions: chlorocebus aethiops, cos-7, 72 h
K562 [10] = assay: Cytotoxicity against imatinib-resistant human K562 cells assessed as cell death at 5 uM incubated for 72 hrs by propidium iodide staining based flow cytometry; conditions: k562, 72 h
In short: (§2)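 K562-resistant cells, a doxorubicin-resistant K562 subclone (KD225), grown in RPMI 1640 with 10% FCS. Seeded 2×10^5/well and exposed 72 h to compound alone or with 1 µM imatinib. PI/Triton X-100 staining 2 h at 4 °C; flow cytometry scoring sub-G1 nuclei as dead cells. DMSO vehicle (≤0.1%) controls. Mean ± SEM of ≥3 experiments.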

[11] = molecular target: T2, Signal transducer and activator of transcription 5A (Homo sapiens) (UniProt P42229); assay: Inhibition of STAT5 phosphorylation at Y694/699 residue in imatinib-resistant human K562 cells assessed as phosphorylated STAT5 level at 5 uM incubated for 6 hrs by Jess Simple Western immunoassay (reference value: 100%); type: cell-based; design: scale not given: the % may be the effect or the level left
T2 sequence (whole entry): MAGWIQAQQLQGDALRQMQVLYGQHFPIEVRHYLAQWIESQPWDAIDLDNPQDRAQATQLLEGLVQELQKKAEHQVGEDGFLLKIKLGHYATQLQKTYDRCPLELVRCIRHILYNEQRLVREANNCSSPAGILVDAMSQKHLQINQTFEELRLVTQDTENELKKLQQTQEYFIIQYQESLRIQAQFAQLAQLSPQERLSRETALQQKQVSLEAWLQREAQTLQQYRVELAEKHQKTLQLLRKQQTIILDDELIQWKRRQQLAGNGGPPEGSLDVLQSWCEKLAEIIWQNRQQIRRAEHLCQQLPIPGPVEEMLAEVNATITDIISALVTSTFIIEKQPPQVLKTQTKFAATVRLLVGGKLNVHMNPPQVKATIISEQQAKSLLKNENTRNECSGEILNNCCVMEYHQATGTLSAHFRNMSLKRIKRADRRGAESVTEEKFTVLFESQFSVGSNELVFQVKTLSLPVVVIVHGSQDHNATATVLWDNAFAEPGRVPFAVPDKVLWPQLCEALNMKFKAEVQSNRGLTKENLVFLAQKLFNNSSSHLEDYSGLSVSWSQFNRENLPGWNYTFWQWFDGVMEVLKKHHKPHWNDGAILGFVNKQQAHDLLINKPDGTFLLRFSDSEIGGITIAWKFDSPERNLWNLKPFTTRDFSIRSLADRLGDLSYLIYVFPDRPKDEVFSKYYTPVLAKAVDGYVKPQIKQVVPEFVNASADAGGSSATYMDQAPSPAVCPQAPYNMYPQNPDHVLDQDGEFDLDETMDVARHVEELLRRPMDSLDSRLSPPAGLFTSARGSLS
In short: (§3)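 K562-resistant (doxorubicin-resistant KD225) cells treated 6 h with compound at 5 µM, alone or with 1 µM imatinib, against a DMSO control. Total protein extracts analysed by capillary Jess Simple Western. STAT5 antibody 10 µg/ml with 0.2 mg/ml lysate; pSTAT5 (Y694/699) antibody 20 µg/ml with 2 mg/ml lysate. GAPDH (0.4 µg/ml) as loading reference; HRP anti-rabbit secondary.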

[12] = Modulation of STAT5 expression in imatinib-resistant human K562 cells assessed as STAT5 level at 5 uM measured after 6 hrs by Jess Simple Western immunoassay (reference value: 100%); type: functional; in short: as §3
[13] = molecular target: T2, Signal transducer and activator of transcription 5A (Homo sapiens); assay: Inhibition of STAT5 phosphorylation at Y694/699 residue in imatinib-resistant human K562 cells assessed as phosphorylated STAT5 level at 5 uM incubated for 6 hrs in presence of imatinib by Jess Simple Western immunoassay (reference value: 100%); type: cell-based; design: scale not given: the % may be the effect or the level left
K562 [14] = assay: Induction of cell sensitization to imatinib in imatinib-resistant human K562 cells assessed as cell death at >10 uM incubated for 72 hrs in presence of 1 uM imatinib by PI staining based flow cytometry; type: functional; conditions: dose microM >10, time 72.0 hrs; in short: as §2

SMILES	Activity (K562 [1])	Activity (K562 [2])	Activity (K562 [3])	Emax at 10 µM [4]	Activity [5]	Activity [6]	Activity (COS-7 [7])	Activity [8]	Activity (COS-7 [9])	Activity (K562 [10])	Activity [11]	Activity [12]	Activity [13]	Activity (K562 [14])
CCCc1nc2c(C)cc(-c3nc4ccccc4n3C)cc2n1Cc1ccc(-c2ccccc2C(N)=O)cc1	76%	41%	89%											
CCCc1nc2c(C)cc(-c3nc4ccccc4n3C)cc2n1Cc1ccc(-c2ccccc2C(=O)O)cc1 [TELMISARTAN]	57%	21%	63%	59.8%										
CCCc1nc2c(F)cccc2n1Cc1ccc(-c2ccccc2C(=O)OC)cc1	26%		>85%	14.7%	Non-Toxic	103%	Non-Toxic	Non-Toxic	Non-Toxic	<= 20%	102%	98%	42%	
CCc1ccc(CCOc2ccc(CC3SC(=O)NC3=O)cc2)nc1 (configuration not stated)														inactive
CCCc1nc2ccccc2n1Cc1ccc(-c2ccccc2C(=O)OC)cc1	57%		>85%	21.6%	Non-Toxic	112%	Non-Toxic	Non-Toxic	Non-Toxic	<= 20%	104%	112%	2%	
